Converted amounts (≈) assume the structure as drawn. Values belong to the molecule of their own block, whether it stands above or below them.
Legend:
[1] = Oral bioavailability in NCR nude mouse at 25 mg/kg; format: ADME, organism-based; conditions: in vivo
[2] = Plasma protein binding in Cynomolgus monkey at 5 uM after 4 hrs by LC-MS/MS analysis; format: ADME, cell-free, Macaca fascicularis; conditions: read-out: PPB (converted)
Outline: (§1)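 Equilibrium dialysis of pooled plasma (n ≥ 3) spiked with compound at 5 µM total against PBS pH 7.4, 37 °C, 5% CO2, for 4 h; plasma and buffer concentrations measured by LC-MS/MS; percent unbound calculated as buffer/plasma ×100.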

[3] = Antiproliferative activity against human MCF7-neo/Her2 cells after 3 days by luminescence plate reader method; format: functional, cell-based; conditions: 72 h
[4] = Volume of distribution at steady state in Beagle dog at 1 mg/kg, iv; format: ADME, organism-based, Canis lupus familiaris; conditions: in vivo, read-out: Vdss
[5] = Cmax in Sprague-Dawley rat at 5 mg/kg, po; format: ADME, organism-based; set-up: dose 5 mg/kg, route oral; conditions: in vivo
Outline: (§2)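 Male Sprague-Dawley rats dosed PO at 5 mg/kg in 0.5% methylcellulose/0.2% Tween 80 (MCT); the IV reference arm was 1 mg/kg in 60% PEG400/10% ethanol.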

Cytochrome P450 1A2 = target: T1, Cytochrome P450 1A2 (Homo sapiens, UniProt P05177); assay: Inhibition of CYP1A2 (unknown origin); format: ADME
T1 sequence (P05177 whole entry): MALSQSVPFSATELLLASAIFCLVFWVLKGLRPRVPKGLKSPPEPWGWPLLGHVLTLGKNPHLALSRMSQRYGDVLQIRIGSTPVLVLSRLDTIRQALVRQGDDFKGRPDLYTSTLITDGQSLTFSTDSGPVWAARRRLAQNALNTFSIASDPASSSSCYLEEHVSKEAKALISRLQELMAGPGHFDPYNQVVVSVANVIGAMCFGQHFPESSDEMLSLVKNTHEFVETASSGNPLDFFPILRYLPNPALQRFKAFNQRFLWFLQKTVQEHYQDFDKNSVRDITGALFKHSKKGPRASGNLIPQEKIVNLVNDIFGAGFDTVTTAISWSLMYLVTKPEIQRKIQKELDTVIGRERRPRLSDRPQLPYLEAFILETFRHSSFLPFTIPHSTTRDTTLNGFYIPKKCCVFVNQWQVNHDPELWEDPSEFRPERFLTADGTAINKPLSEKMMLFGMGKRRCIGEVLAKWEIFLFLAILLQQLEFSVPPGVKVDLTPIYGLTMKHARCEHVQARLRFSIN

[6] = Cmax in Cynomolgus monkey at 2 mg/kg, po; format: ADME, organism-based, Macaca fascicularis; set-up: dose 2 mg/kg, route oral; conditions: in vivo
Outline: (§3)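 Single oral dose at 2 mg/kg in 0.5% methylcellulose with 0.2% Tween 80, given to beagle dogs or male cynomolgus monkeys; the IV reference was 1 mg/kg in 60% PEG400/10% ethanol.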

[7] = Plasma protein binding in Sprague-Dawley rat at 5 uM after 4 hrs by LC-MS/MS analysis; format: ADME, cell-free; conditions: read-out: PPB (converted); outline: as §1
[8] = target: Phosphatidylinositol 4-phosphate 3-kinase C2 domain-containing subunit beta (Homo sapiens) (UniProt O00750); assay: Inhibition of PI3KC2b (unknown origin) at 1 uM
Phosphatidylinositol 4-phosphate 3-kinase C2 domain-containing subunit beta (Homo sapiens), sequence (O00750 whole entry, the tested form may be a part): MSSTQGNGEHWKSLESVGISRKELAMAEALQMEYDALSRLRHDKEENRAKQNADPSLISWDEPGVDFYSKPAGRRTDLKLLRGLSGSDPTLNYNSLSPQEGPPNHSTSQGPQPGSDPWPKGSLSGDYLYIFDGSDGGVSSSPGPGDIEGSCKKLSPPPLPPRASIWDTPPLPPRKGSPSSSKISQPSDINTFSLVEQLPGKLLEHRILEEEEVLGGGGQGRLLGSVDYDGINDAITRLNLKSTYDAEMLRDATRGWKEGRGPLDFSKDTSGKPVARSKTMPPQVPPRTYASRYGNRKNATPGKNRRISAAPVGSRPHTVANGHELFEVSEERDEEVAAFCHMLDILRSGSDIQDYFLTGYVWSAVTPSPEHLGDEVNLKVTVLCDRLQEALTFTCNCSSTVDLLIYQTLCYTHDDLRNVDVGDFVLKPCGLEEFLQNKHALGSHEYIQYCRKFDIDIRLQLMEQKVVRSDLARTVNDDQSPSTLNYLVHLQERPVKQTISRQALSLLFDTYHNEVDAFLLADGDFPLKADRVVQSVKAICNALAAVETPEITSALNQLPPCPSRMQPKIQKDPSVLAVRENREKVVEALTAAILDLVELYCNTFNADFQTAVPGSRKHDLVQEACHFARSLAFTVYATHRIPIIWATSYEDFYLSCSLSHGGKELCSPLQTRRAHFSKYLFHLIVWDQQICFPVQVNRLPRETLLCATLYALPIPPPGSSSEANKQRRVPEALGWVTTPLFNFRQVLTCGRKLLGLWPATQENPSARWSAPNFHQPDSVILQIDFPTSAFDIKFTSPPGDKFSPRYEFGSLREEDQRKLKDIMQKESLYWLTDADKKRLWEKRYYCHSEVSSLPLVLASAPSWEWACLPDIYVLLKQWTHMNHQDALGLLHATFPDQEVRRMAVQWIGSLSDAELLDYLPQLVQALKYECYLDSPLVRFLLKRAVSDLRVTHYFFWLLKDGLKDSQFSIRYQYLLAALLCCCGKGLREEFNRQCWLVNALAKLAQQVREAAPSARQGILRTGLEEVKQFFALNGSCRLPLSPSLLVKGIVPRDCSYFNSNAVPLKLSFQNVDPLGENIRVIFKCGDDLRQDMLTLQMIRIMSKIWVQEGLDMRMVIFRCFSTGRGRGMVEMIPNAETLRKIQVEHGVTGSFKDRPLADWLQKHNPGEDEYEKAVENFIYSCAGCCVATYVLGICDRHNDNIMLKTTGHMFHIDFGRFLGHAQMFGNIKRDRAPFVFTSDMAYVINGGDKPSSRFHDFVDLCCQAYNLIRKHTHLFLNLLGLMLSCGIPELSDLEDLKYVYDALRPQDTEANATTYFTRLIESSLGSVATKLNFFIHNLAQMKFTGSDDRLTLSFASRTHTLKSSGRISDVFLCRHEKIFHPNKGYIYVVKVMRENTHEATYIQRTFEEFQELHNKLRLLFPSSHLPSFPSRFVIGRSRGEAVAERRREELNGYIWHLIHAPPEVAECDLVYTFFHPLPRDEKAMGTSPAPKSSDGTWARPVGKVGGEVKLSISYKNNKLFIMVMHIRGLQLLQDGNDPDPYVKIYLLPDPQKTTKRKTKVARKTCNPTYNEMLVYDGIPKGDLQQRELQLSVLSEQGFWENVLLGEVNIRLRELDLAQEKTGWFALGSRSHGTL
Outline: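 Kinase panel screen of 235 kinases at Invitrogen with compound at 1 µM; read-out was percent inhibition.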

[9] = Antitumor activity against human KPL4 cells xenografted in SCID beige mouse assessed as tumor growth inhibition at 3.25 mg/kg, po qd for 21 days; format: functional; conditions: 504 h, read-out: TGI
Outline: (§4)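 KPL-4 breast cancer xenografts grown in scid beige mice; oral dosing once daily for 21 days in MCT vehicle (0.5% methylcellulose/0.2% Tween-80) at 0.78–25 mg/kg, 10 animals per group; tumor volumes fitted and tumor growth inhibition calculated versus vehicle-treated mice.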

[10] = Antitumor activity against human KPL4 cells xenografted in SCID beige mouse assessed as tumor growth inhibition at 1.56 mg/kg, po qd for 21 days; format: functional; conditions: 504 h, read-out: TGI; outline: as §4
[11] = Antitumor activity against human KPL4 cells xenografted in SCID beige mouse assessed as tumor growth inhibition at 0.78 mg/kg, po qd for 21 days; format: functional; conditions: 504 h, read-out: TGI; outline: as §4
[12] = Cmax in Beagle dog at 2 mg/kg, po; format: ADME, organism-based, Canis lupus familiaris; set-up: dose 2 mg/kg, route oral; conditions: in vivo; outline: as §3
Mus musculus [13] = assay: Toxicity in SCID beige mouse xenografted with human KPL4 cells assessed as body weight loss upto 12.5 mg/kg, po; format: organism-based; conditions: in vivo
[14] = Plasma protein binding in Beagle dog at 5 uM after 4 hrs by LC-MS/MS analysis; format: ADME, cell-free, Canis lupus familiaris; conditions: read-out: PPB (converted); outline: as §1
[15] = Cmax in NCR nude mouse at 25 mg/kg, po; format: ADME, organism-based; set-up: dose 25 mg/kg, route oral; conditions: in vivo
[16] = Clearance in Cynomolgus monkey at 1 mg/kg, iv; format: ADME, organism-based, Macaca fascicularis; conditions: in vivo
[17] = Antitumor activity against human MCF7-neo/Her2 cells xenografted in mouse assessed as tumor growth inhibition at 6.25 mg/kg, po qd for 21 days; format: functional; conditions: 504 h, read-out: TGI
Outline: (§5)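 MCF7-neo/HER2 breast cancer xenografts grown in nude mice; daily oral dosing for 21 days in 0.5% methylcellulose/0.2% Tween-80 vehicle at 0.78–25 mg/kg, 10 animals per group; fitted tumor volumes compared against vehicle-treated mice to give tumor growth inhibition.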

Canis familiaris [18] = assay: AUC in Beagle dog at 2 mg/kg, po; format: ADME, organism-based, Canis lupus familiaris; conditions: in vivo
[19] = Antitumor activity against human MCF7-neo/Her2 cells xenografted in mouse assessed as tumor growth inhibition at 3.25 mg/kg, po qd for 21 days; format: functional; conditions: 504 h, read-out: TGI; outline: as §5
[20] = Antitumor activity against human KPL4 cells xenografted in SCID beige mouse assessed as tumor growth inhibition at 6.25 mg/kg, po qd for 21 days; format: functional; conditions: 504 h, read-out: TGI; outline: as §4
Cytochrome P450 3A4 = Cytochrome P450 3A4 (Homo sapiens, UniProt P08684); assay: Inhibition of CYP3A4 (unknown origin); format: ADME
Cytochrome P450 3A4, sequence (P08684 whole entry): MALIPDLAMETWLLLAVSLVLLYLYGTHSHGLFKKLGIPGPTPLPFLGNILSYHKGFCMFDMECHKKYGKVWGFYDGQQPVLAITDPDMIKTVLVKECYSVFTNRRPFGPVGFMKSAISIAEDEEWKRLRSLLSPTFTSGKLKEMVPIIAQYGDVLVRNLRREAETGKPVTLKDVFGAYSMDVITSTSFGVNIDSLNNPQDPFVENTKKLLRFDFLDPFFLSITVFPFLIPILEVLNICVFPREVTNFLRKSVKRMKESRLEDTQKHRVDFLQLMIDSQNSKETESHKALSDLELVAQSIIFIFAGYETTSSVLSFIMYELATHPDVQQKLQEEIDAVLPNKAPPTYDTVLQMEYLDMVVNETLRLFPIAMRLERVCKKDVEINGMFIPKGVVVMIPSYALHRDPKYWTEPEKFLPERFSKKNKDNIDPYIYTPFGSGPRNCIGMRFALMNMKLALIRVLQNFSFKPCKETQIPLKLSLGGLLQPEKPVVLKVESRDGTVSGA

[21] = Cytotoxicity against human KPL4 cells after 4 days by luminescence plate reader method; format: functional, cell-based; conditions: KPL4, 96 h
Cytochrome P450 2D6 = Cytochrome P450 2D6 (Homo sapiens, UniProt P10635); assay: Inhibition of CYP2D6 (unknown origin); format: ADME
Cytochrome P450 2D6, sequence (P10635 whole entry): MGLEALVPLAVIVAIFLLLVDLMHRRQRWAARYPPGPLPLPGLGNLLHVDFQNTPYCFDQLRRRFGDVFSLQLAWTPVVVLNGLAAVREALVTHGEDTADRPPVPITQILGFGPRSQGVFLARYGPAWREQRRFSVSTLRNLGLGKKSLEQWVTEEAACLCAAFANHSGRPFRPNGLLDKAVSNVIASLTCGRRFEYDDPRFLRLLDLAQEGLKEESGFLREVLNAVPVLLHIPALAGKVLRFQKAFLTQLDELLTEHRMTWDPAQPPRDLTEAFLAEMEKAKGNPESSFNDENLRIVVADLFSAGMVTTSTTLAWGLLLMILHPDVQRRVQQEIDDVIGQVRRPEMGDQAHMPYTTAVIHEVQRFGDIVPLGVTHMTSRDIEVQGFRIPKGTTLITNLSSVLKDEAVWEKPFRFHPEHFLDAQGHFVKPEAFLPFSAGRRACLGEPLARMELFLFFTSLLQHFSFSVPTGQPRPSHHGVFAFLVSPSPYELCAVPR

[22] = AUC in NCR nude mouse at 25 mg/kg, po; format: ADME, organism-based; conditions: in vivo
Canis familiaris [23] = assay: Oral bioavailability in Beagle dog at 2 mg/kg; format: ADME, organism-based, Canis lupus familiaris; conditions: in vivo; outline: as §3
[24] = Antitumor activity against human MCF7-neo/Her2 cells xenografted in mouse assessed as tumor growth inhibition at 12.5 mg/kg, po qd for 21 days; format: functional; conditions: 504 h, read-out: TGI; outline: as §5
Cytochrome P450 2C19 = Cytochrome P450 2C19 (Homo sapiens, UniProt P33261); assay: Inhibition of CYP2C19 (unknown origin); format: ADME
Cytochrome P450 2C19, sequence (P33261 whole entry): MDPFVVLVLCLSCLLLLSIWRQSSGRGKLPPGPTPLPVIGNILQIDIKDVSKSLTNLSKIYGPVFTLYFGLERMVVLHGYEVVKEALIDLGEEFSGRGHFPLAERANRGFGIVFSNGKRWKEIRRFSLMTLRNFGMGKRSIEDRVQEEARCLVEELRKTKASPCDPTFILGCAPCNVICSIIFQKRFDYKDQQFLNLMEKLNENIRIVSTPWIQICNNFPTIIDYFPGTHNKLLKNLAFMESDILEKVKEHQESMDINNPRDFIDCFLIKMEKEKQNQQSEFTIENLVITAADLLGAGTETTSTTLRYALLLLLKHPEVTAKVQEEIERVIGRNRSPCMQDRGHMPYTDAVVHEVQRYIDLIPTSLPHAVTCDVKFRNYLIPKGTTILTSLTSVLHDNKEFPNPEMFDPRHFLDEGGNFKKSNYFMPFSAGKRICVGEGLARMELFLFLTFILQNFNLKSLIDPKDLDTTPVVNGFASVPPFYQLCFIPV

[25] = Clearance in Sprague-Dawley rat at 1 mg/kg, iv; format: ADME, organism-based; conditions: in vivo
[26] = AUC in Cynomolgus monkey at 2 mg/kg, po; format: ADME, organism-based, Macaca fascicularis; conditions: in vivo
[27] = Apparent permeability from apical to basolateral side in MDCK cells; format: ADME, cell-based, Canis lupus familiaris; conditions: dog
[28] = Thermodynamic solubility of compound at pH 7.4; format: physicochemical; conditions: buffer, read-out: Therm_solubility
Homo sapiens = assay: Antitumor activity against human MCF7-neo/Her2 cells xenografted in po dosed nude mouse assessed as tumor growth inhibition administered daily for 21 days; format: functional, organism-based; outline: as §5
Mus musculus [29] = assay: Decrease in phosphorylated Akt in mouse xenografted with human MCF7-neo/Her2 cells at 6.25 mg/kg administered as single dose after 1 hr by immunoassay; format: functional
Outline: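 Mice bearing MCF7-neo/HER2 tumors given a single oral dose in MCT vehicle; tumors collected 1 h later. Phospho-Akt Ser473 and total Akt measured by Mesoscale Discovery immunoassay and expressed as pAkt/tAkt relative to vehicle; four animals per group; unbound plasma drug measured at the same time.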

[30] = Oral bioavailability in Cynomolgus monkey at 2 mg/kg; format: ADME, organism-based, Macaca fascicularis; conditions: in vivo; outline: as §3
Cytochrome P450 2C9 = Cytochrome P450 2C9 (Homo sapiens, UniProt P11712); assay: Inhibition of CYP2C9 (unknown origin); format: ADME
Cytochrome P450 2C9, sequence (P11712 whole entry): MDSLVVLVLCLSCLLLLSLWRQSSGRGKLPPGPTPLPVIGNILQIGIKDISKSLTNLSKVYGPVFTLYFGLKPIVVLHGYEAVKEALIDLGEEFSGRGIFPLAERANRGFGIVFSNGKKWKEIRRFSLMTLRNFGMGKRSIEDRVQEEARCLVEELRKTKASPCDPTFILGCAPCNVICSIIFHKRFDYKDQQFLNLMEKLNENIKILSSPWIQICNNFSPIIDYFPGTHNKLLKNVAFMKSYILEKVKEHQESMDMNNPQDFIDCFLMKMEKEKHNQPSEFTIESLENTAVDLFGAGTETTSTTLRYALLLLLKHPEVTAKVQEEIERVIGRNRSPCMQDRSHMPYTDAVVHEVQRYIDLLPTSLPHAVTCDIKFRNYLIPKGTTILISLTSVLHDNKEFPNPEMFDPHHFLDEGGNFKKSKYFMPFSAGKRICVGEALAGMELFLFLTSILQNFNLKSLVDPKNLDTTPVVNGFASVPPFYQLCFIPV

[31] = Volume of distribution at steady state in Sprague-Dawley rat at 1 mg/kg, iv; format: ADME, organism-based; conditions: in vivo, read-out: Vdss
[32] = Antitumor activity against human MCF7-neo/Her2 cells xenografted in mouse assessed as tumor growth inhibition at 1.56 mg/kg, po qd for 21 days; format: functional; conditions: 504 h, read-out: TGI; outline: as §5
Mus musculus [33] = assay: Volume of distribution at steady state in NCR nude mouse at 1 mg/kg, iv; conditions: in vivo
KPL4 = assay: Antitumor activity against human KPL4 cells xenografted in po dosed SCID beige mouse assessed as tumor growth inhibition administered daily for 21 days; format: functional, organism-based; outline: as §4
[34] = Volume of distribution at steady state in Cynomolgus monkey at 1 mg/kg, iv; format: ADME, organism-based, Macaca fascicularis; conditions: in vivo, read-out: Vdss
[35] = Plasma protein binding in CD-1 mouse at 5 uM after 4 hrs by LC-MS/MS analysis; format: ADME, cell-free; conditions: CD-1, mouse, read-out: PPB (converted); outline: as §1
[36] = Clearance in NCR nude mouse at 1 mg/kg, iv; format: ADME, organism-based; conditions: in vivo
[37] = Antitumor activity against human KPL4 cells xenografted in SCID beige mouse assessed as tumor growth inhibition at 12.5 mg/kg, po qd for 21 days; format: functional; conditions: 504 h, read-out: TGI; outline: as §4
[38] = Antitumor activity against human MCF7-neo/Her2 cells xenografted in mouse assessed as tumor growth inhibition at 0.78 mg/kg, po qd for 21 days; format: functional; conditions: 504 h, read-out: TGI; outline: as §5
[39] = AUC in Sprague-Dawley rat at 5 mg/kg, po; format: ADME, organism-based; conditions: in vivo; outline: as §2
[40] = Oral bioavailability in Sprague-Dawley rat at 5 mg/kg; format: ADME, organism-based; conditions: in vivo; outline: as §2
[41] = Antiproliferative activity against human PC3 cells after 4 days by luminescence plate reader method; format: functional, cell-based; conditions: PC-3, 96 h
[42] = target: Phosphatidylinositol 4,5-bisphosphate 3-kinase catalytic subunit alpha isoform (Homo sapiens, UniProt P42336); assay: Inhibition of recombinant PI3K alpha (unknown origin) using PIP2 as substrate by fluorescence polarization assay; conditions: read-out: Ki(app)
Phosphatidylinositol 4,5-bisphosphate 3-kinase catalytic subunit alpha isoform, sequence (P42336 whole entry, canonical isoform): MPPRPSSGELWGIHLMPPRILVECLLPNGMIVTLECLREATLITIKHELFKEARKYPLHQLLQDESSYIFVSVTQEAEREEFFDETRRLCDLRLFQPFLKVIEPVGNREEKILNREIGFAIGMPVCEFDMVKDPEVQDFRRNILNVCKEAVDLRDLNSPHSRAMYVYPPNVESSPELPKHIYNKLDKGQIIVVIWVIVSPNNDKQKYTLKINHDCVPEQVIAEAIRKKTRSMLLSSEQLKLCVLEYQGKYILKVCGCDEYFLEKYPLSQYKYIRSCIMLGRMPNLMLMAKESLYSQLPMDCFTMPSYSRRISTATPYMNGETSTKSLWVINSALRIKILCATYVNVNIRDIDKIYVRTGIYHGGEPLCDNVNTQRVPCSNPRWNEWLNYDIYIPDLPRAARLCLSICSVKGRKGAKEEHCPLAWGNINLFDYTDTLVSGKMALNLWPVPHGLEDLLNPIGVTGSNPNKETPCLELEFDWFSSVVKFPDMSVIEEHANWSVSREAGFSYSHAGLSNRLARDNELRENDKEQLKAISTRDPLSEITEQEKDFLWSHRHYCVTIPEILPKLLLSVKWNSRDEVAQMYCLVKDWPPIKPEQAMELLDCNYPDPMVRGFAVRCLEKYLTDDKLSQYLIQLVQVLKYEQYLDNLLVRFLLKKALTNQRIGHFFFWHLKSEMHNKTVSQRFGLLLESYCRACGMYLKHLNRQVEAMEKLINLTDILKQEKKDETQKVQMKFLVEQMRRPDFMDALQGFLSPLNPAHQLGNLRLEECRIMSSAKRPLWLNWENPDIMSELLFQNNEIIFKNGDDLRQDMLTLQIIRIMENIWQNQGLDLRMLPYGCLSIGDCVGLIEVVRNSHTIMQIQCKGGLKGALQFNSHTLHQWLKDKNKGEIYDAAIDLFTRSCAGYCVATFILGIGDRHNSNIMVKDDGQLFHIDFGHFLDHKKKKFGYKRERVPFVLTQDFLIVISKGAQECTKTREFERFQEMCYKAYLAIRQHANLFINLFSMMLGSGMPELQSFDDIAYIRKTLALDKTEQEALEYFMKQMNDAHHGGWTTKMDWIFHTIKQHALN

bioavailability [1]: 55%
fraction unbound at 4 h, 5 µM [2]: 0.61
Vd [4]: 2.5 L/kg
Cmax [5]: 5.4 µM
IC50 (Cytochrome P450 1A2): > 10 µM
Cmax [6]: 1500 nM
fraction unbound at 4 h, 5 µM [7]: 0.37
inhibition [8]: 61%
Cmax [12]: 2100 nM
fraction unbound at 4 h, 5 µM [14]: 0.62
Cmax [15]: 31 µM
clearance [16]: 13 mL/min/kg
AUC (Canis familiaris [18]): 2.4 µM·h
IC50 (Cytochrome P450 3A4): > 10 µM
IC50 (Cytochrome P450 2D6): > 10 µM
AUC [22]: 74 µM·h
F (Canis familiaris [23]): 100%
IC50 (Cytochrome P450 2C19): > 10 µM
clearance [25]: 10 mL/min/kg
AUC [26]: 4.8 µM·h
Papp A→B [27]: 13 ×10⁻⁶ cm/s
solubility thermodynamic [28]: 82 µg/mL (≈ 214 µM)
bioavailability [30]: 72%
IC50 (Cytochrome P450 2C9): > 10 µM
Vd [31]: 1.5 L/kg
Vdss (Mus musculus [33]): 0.6 L/kg
Vd [34]: 1.5 L/kg
fraction unbound at 4 h, 5 µM [35]: 0.6
clearance [36]: 8 mL/min/kg
AUC [39]: 25.4 µM·h
bioavailability [40]: 120%
SMILES: CC(C)n1ncnc1-c1cn2c(n1)-c1ccc(O[C@@H](C)C(N)=O)cc1OCC2
EC50 [3]: 100 nM
inhibition in vivo at 3.25 mg/kg [9]: 97%
inhibition in vivo at 1.56 mg/kg [10]: 97%
inhibition in vivo at 0.78 mg/kg [11]: 73%
Activity (Mus musculus [13]): < 10%
inhibition in vivo at 6.25 mg/kg [17]: 101%
inhibition in vivo at 3.25 mg/kg [19]: 83%
inhibition in vivo at 6.25 mg/kg [20]: 122%
EC50 [21]: 60 nM
inhibition in vivo at 12.5 mg/kg [24]: 110%
Activity (Homo sapiens): Dose-dependent effect
inhibition in vivo at 6.25 mg/kg (Mus musculus [29]): 78%
inhibition in vivo at 1.56 mg/kg [32]: 79%
Activity (KPL4): Dose-dependent effect
inhibition in vivo at 12.5 mg/kg [37]: 121%
inhibition in vivo at 0.78 mg/kg [38]: 73%
EC50 [41]: 2200 nM

Ki [42]: 30 nM
SMILES: CNC(=O)[C@@H]1CCCN1c1cc2c(cn1)-c1nc(-c3ncnn3C(C)C)cn1CCO2

From ChEMBL document CHEMBL3769318, “The Rational Design of Selective Benzoxazepin Inhibitors of the α-Isoform of Phosphoinositide 3-Kinase Culminating in the Identification of (S)-2-((2-(1-Isopropyl-1H-1,2,4-triazol-5-yl)-5,6-dihydrobenzo[f]imidazo[1,2-d][1,4]oxazepin-9-yl)oxy)propanamide (GDC-0326)” (J Med Chem, 2016)
